Most compounds without a hit are left out; they make up all but 3.2% or so of the library.
EphB4 antag = antagonists of human EphB4-ephrin-B2 interaction | P54760 | EphB4 LBD / TNYL-RAW-Alexa532 peptide, fluorescence polarization | inhibition, % at 7 µM | actives 0.15% (n = 97,000);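 active = inhibition above the screen-wide mean inhibition plus 3 SD, cut at about 15% in these data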
Target sequence (P54760 whole entry, looked up, the tested form may be a part): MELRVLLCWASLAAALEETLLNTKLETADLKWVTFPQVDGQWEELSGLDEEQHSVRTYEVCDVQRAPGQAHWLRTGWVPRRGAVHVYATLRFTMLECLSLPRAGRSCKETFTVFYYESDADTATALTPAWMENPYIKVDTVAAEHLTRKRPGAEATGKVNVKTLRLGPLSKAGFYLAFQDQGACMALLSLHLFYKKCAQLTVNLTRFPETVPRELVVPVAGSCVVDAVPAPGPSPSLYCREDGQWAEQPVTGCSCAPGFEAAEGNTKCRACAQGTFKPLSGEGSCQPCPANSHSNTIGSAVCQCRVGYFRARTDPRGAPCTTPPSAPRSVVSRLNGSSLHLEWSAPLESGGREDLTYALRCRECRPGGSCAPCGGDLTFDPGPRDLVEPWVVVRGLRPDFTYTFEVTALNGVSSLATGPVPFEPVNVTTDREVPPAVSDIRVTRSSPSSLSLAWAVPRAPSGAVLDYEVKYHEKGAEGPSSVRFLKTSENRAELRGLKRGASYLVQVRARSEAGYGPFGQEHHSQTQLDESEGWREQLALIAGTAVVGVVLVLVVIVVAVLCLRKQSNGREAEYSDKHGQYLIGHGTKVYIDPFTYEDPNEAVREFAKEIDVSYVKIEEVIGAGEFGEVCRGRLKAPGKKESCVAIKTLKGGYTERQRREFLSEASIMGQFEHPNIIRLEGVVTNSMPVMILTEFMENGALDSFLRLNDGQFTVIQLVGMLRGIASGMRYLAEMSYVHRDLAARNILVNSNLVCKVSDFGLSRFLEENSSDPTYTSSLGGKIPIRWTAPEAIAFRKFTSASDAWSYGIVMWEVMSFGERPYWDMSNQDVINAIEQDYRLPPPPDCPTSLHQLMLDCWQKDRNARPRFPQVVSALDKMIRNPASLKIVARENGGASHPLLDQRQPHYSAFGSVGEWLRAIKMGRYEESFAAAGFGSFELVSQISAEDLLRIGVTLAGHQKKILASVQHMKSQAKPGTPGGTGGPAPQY
DAT uptake mod = modulates human dopamine transporter uptake under cocaine | B-score at 10 µM | LLC-PK1 hDAT cells, [14C]-dopamine uptake with cocaine IC80; actives deviate in either direction | actives 1.3% (n = 110,000);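 active = Z score or B-score, a plate-position-corrected score, falls beyond the plate's 99.7% confidence bounds, in either direction; inactive = both scores lie inside the 99.7% bounds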
Plk1 PBD FP = Plk1 (human) PBD binding inhibition; inhibition, %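 (tested at about 20 µM)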; Plk1 PBD phosphopeptide binding, fluorescence polarization; actives 0.13% (n = 97,000); AID 693; in the data active = inhibition above about 34%, passing the limit was not always enough
Rev-RRE block = HIV Rev-RRE protein-RNA interaction inhibition. AID 704. inhibition, % at 8 µM. Rev peptide-RRE RNA binding, FRET. actives 0.79% (n = 97,000);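 active = inhibition above the screen-wide mean plus 3 SD, cut at about 35% in these data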
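Assay system: Labelled RRE RNA duplex and labelled Rev peptide | Times: 5 min preincubation and 15 min binding, 25 °C | Detection: FRET, ex 480 nm, em 540 and 671 nm | Evaluation: % inhibition of FRET ratio versus controls | Benchmarks: DMSO wells as 0% and neomycin B wells as 100% inhibition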
PLK1 kinase inh = blocks human PLK1 kinase activity; P53350; recombinant PLK1 kinase, TR-FRET peptide phosphorylation; inhibition, % at 10 µM; actives 0.53% (n = 97,000); AID 619;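 active = inhibition of 50% or more in the single-concentration screen; inactive = inhibition below 50%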
FAK blocker = FAK (human) kinase inhibition; Q05397; biochemical FAK kinase activity assay; inhibition, %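 (tested at 7 µM)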; actives 0.84% (n = 97,000); AID 727; in the data active = inhibition above about 19%
A number is an active result; i = inactive; nt = no result shown; [ ] = dose if it differs, or a comment.

SMILES	EphB4 antag	DAT uptake mod	Plk1 PBD FP	Rev-RRE block	PLK1 kinase inh	FAK blocker
CCNC(=S)Nc1ccc(Oc2ccccc2)cc1	i	-2.7	i	i	i	i
CCCCCCCCC(=O)Nc1cc(C)ccc1OC	i	-7.9	i	i	i	i
Cc1ccc(S(=O)(=O)CCSc2nc(C)cc(C(F)(F)F)c2C#N)cc1	i	i	i	64	i	i
O=C(c1ccccc1CCc1ccccc1)N1CCOCC1	i	-6.8	i	i	i	i
COC(=O)c1sc(NC(=O)c2cc3c(s2)CCCC3)nc1C	i	i	i	i	i	i
CCc1ccc(N(C(C)=O)C2C=CS(=O)(=O)C2)cc1 (stereo unspecified)	i	i	i	i	i	i
O=C1CN(C(=O)COc2ccccc2)CCN1	i	i	i	i	61	i
COCCNC(=O)C1CCC(Cn2c(=S)[nH]c3ccccc3c2=O)CC1 (stereo unspecified)	i	-7.6	i	i	i	i
CCOC(=O)CSCC(=O)Nc1c(C(=O)C2CC2)oc2ccccc12	i	i	i	i	i	i
CC1CCCCN1C(=O)Cn1nnc(-c2cccnc2)n1 (stereo unspecified)	i	i	i	38	i	i
O=C(O)C1CCCCC1C(=O)NCCc1c[nH]c2ccccc12 (stereo unspecified)	i	i	i	i	i	i
O=C(COc1ncnc2ccc(Br)cc12)NCc1ccc2c(c1)OCO2	i	-8.9	i	i	i	i
CC1(C(=O)NC2CCCCCCC2)CCC(=O)N1Cc1cccs1 (stereo unspecified)	i	i	i	i	i	i
Cc1ccc(SCC(=O)NCc2ccco2)cc1	i	i	i	i	i	i
O=C(CCc1ccccc1)Nc1nnc(-c2cccs2)o1	i	i	i	i	62	i
CCNc1ccc2noc3c2c1C(=O)c1ccccc1-3	95[fluorescence artefact?]	i	i	138[fluorescence artefact?]	i	49
O=C(Nc1ccccc1)O/N=C(\c1ccccc1)c1ccccn1	i	i	i	i	i	i
COc1cccc(C2=CC(c3ccccc3)n3ncnc3N2)c1 (stereo unspecified)	i	i	i	41.7	i	i
CCCc1c(C)c2c(C)[nH]nc2oc1=O	i	i	i	i	58	i
N#C/C(=C/c1ccc(N2CCCCCC2)o1)c1ccc(F)cc1	i	i	i	73	i	i
Cc1ccc(-c2nc(C#N)c(NCc3ccco3)o2)cc1	nt	-2.8	nt	nt	nt	nt
COc1ccc(C(=O)Nc2ccccc2NC(=O)c2ccco2)cc1OC	nt	2.77	nt	nt	nt	nt
Cc1oc(-c2ccc(Cl)cc2)nc1CN1CCC(C(=O)N2CCN(Cc3ccccc3)CC2)CC1	i	nt	i	i	58.6	i
COc1ccccc1-c1nc(SCC(=O)O)n[nH]1	i	i	i	i	i	i
NC(=O)NC(=O)Nc1ccccc1Cl	i	i	i	i	i	i
SMILES	EphB4 antag	DAT uptake mod	Plk1 PBD FP	Rev-RRE block	PLK1 kinase inh	FAK blocker
COc1cccc(-n2c(Cc3cc(=O)[nH]c(=O)[nH]3)nnc2SC(C)C)c1	i	i	i	i	62	i
Cc1ccc(C(=O)N2CCC3(CC2)Oc2ccc(F)cc2C(=O)C32CC(c3ccc(Cl)cc3)=NO2)s1 (stereo unspecified)	nt	i	nt	nt	nt	nt
O=C(Nc1ccc(N2CCCC2)cc1)c1cccc(F)c1	i	i	i	i	i	i
Cc1ccc(NC(=O)C(C)c2ccc(-c3ccccc3)c(F)c2)c(C)c1 (stereo unspecified)	i	i	i	i	i	i
Cn1c(C(=O)N2CCN(C3CCCCC3)CC2)cc2c(=O)n(C)c3ccccc3c21	i	i	i	i	i	i
O=C(NC(=S)Nc1ccc(Oc2ccccc2)cc1)c1ccc(Cl)cc1	i	2.6	i	i	i	i
COC(=O)c1[nH]c2cc(C)ccc2c1NC(=O)CN1CCCc2ccccc21	i	2.85	i	i	i	i
CC(C)(C)S(=O)(=O)c1ccc(S(=O)(=O)C(C)(C)C)s1	i	i	i	i	i	i
C=CCn1c(=O)/c(=C/c2ccc(Cl)cc2)s/c1=C(/C#N)c1nnc2n1CCCCC2	i	i	i	i	i	i
Cn1c(N)c(C(=O)COC(=O)c2cc(-c3ccccc3)nc3ccccc23)c(=O)n(C)c1=O	nt	i	nt	nt	nt	nt
CCOC(=O)C1CCN(C(=O)COC(=O)COc2ccccc2OC)CC1	i	-8.5	i	i	i	i
O=c1[nH]c2cc(Cl)ccc2n(CCNc2ncc(C(F)(F)F)cc2Cl)c1=O	i	nt	i	i	i	i
CCOC(=O)C1CCN(CC(=O)Nc2c(C(=O)OC)[nH]c3ccc(Cl)cc23)CC1	i	i	i	i	i	i
Cc1c(Br)c([N+](=O)[O-])nn1C(C)C(=O)N1CCCc2ccccc21 (stereo unspecified)	i	-8.2	i	i	i	i
COC(=O)CNc1c(-c2ccccn2)nc2ccc(Br)cn12	i	-7.2	i	i	i	i
O=c1cc(Cl)[nH]c(=O)n1CCNc1ncc(C(F)(F)F)cc1Cl	i	i	i	52	i	i
c1ccc(Nc2ccc3c4c(cccc24)CC3)cc1	i	i	i	i	i	i
O=C(CC(Nc1ccccc1)C(=O)O)c1ccccc1 (stereo unspecified)	nt	2.9	nt	nt	nt	nt
Cc1c(C)c2c(C)[nH]nc2oc1=O	i	i	i	i	i	i
O=C(COC(=O)C(Cc1ccccc1)NC(=O)c1ccco1)NC1CC1 (stereo unspecified)	16.6	i	i	i	i	i
Cn1cccc1Cc1nnc(SCC(=O)Nc2cccc(F)c2)n1CCc1ccccc1	nt	2.1	nt	nt	nt	nt
CCOC(=O)c1c(NC(=O)CSc2nnc(C)s2)sc2c1CCN(C)C2	i	i	i	40	i	i
N#CC1=C(N)OC2=C(CC/C2=C\c2ccccc2)C1c1ccccc1 (stereo unspecified)	i	nt	i	136[fluorescence artefact?]	i	i
O=C(c1cccc(N2C(=O)C3CC=CCC3C2=O)c1)N1CCN(c2ccccc2)CC1 (stereo unspecified)	i	nt	i	i	i	i
CCOc1ccc(C2C=C(c3ccccc3)Nc3ncnn32)cc1 (stereo unspecified)	i	i	i	39.9	i	i
CCOC(=O)c1c(NC(=O)CCN2CCOCC2)sc2c1CC(C)(C)OC2	nt	2.8	nt	nt	nt	nt
CCOc1ccc(/C=N/NC(=O)Cc2csc(Nc3cccc(C(F)(F)F)c3)n2)c(OCC)c1	i	i	i	i	i	i
CCCCn1c(NC(C)=O)c(C#N)c2nc3ccccc3nc21	i	i	i	i	i	i
CCCCN(C)C(=O)CSc1nc(NCc2ccc(OC)cc2)c2ccccc2n1	i	2.47	i	i	i	i

Screens (PubChem BioAssay)
